T cruzi repl – T. cruzi replication inhibition | T. cruzi beta-gal in NIH3T3, luminescence, 90 h | inhibition, % (test concentration not listed) | 300,000 compounds, 1.4% hits | AID 1885;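 active means mean inhibition across valid replicates above about 55%, limit read from the data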;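 further: signal also drops with host cell toxicity which is not excluded here; higher percent means less beta-gal luminescence so fewer parasites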
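System: Mouse NIH/3T3 fibroblasts infected with β-gal-expressing T. cruzi Tulahuen C4 | Quantity: NIH/3T3 cells, 5,000 per well | Reagent: 5000 reporter trypomastigotes per well | Dosing: Compound pinned at 50 nL/well, DMSO | Schedule: 3 h host attachment, then at least 90 h co-culture | Detection: GalScreen luminescence, 60 min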
CSC inhib – blocks cancer stem cells | 300,000 compounds, 1.1% hits | inhibition, % at 7.5 µM | cancer stem cell-like cells viability, luminescence | AID 2717; in the data active means inhibition above about 75%; tested in HMLE shEcad cells
Beta cell apopt – beta cell apoptosis inhibition | protection from apoptosis, % (no concentration beside the values) | 300,000 compounds, 0.8% hits | INS-1E cytokine-induced death, ATP luminescence, 48 h; percent of positive-control rescue, neutral wells zero;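 active means Every replicate reaches about 75%, or at least half do and their mean reaches it too, limit read from the data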;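 further: higher means more ATP so stronger rescue from cytokine killing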
Mdm2 MdmX PPI – human Mdm2/MdmX binding inhibition. 330,000 compounds, 3% hits. O15151+Q00987. inhibition, % at 8 µM. SaOS-2 split-luciferase Mdm2/MdmX complementation, luminescence;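 active means inhibition of at least 50% at 8 µM in the primary screen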
UPR XBP1 act – adaptive UPR (XBP1) activation; CHO-XBP1 luciferase reporter, IRE1-XBP1 UPR activation, luminescence; percent of tunicamycin response, DMSO as zero; activation, % at 20 µM; 330,000 compounds, 0.33% hits; AID 463104;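 active means versus positive control, 20 µM dose yields 30% or more activation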
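Assay system: IRE1-XBP1 luciferase reporter CHO line. Input: 1000 cells/well. Buffer or medium: F12 with 10% serum. Doses: 20 µM, 1% DMSO. Times: overnight seeding at 37 °C, 6 h compound treatment at 37 °C. Technique: Steady-Glo luciferase glow luminescence, 10 min after reagent addition.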
UPR CHOP act – activators of apoptotic arm of unfolded protein response (CHOP); CHO-CHOP luciferase reporter, UPR activation, luminescence; percent of tunicamycin response over DMSO baseline; activation, % at 10 µM; 330,000 compounds, 0.34% hits; AID 449763;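 active means at 10 µM dose, activation of 40% or more, normalized to positive control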
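Assay system: CHO cells with stable CHOP pathway luciferase reporter; Buffer or medium: F12 plus 10% serum; Times: 16-18 h cell attachment, then 6 h compound exposure, 37 °C; Signal: luciferase luminescence; Read-out basis: percent activation relative to tunicamycin control; Control set: tunicamycin high control, DMSO low control.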
UPR CHOP confirm – apoptotic UPR (CHOP) activation, confirmed. shares compounds with UPR CHOP act. CHO-CHOP cells, CHOP-luciferase reporter luminescence; percent of tunicamycin response, DMSO as zero. activation, % at 10 µM. 1,000 compounds, 64% hits; in the data active means activation above about 33%
XBP1 UPR conf – adaptive UPR (XBP1) activation, confirmed. AID 485299. 1,000 compounds, 63% hits. CHO-XBP1 IRE1-XBP1 luciferase reporter, luminescence. shares compounds with UPR XBP1 act. activation, % at 20 µM;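 active means reporter signal at least 30% of the positive control's activation in two or more of four replicate wells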
Of the large screens only hits and unclear results are named; the others gave an inactive call (follow-up assays come after a bar, where shown). Sampled rows, rich in hits. Any-hit rate of the full collection: about 5%.

O=C(Nc1nc(-c2ccc3ccccc3c2)cs1)c1ccc(N2C(=O)CCC2=O)cc1	UPR XBP1 act 44.6, UPR CHOP act 76.5 (no result: Beta cell apopt) | UPR CHOP confirm 56.1 | XBP1 UPR conf 47.0
Cc1cc(S(N)(=O)=O)c(N)c(S(N)(=O)=O)c1	none
Cc1ccc(NC(=O)c2cccnc2C(=O)O)nc1	none
CCOc1ccccc1N=Cc1c(O)c2ccccc2oc1=O	UPR XBP1 act 178.9, UPR CHOP act 162.4 | UPR CHOP confirm 120.2 | XBP1 UPR conf 125.1
Cc1nc2ccccn2c1C(=O)N/N=C/c1ccc([N+](=O)[O-])cc1	none
Cc1cc(NC(=O)CSc2nc(C3CC3)nc3sc4c(c23)CCC(C)C4)no1 (stereo not drawn)	UPR XBP1 act 65.3, UPR CHOP act 51.4 | UPR CHOP confirm inactive | XBP1 UPR conf inactive
C/C(CCC12CC3CC(CC(C3)C1)C2)=N\NC(N)=S	UPR XBP1 act 82.7, UPR CHOP act 219.9 | UPR CHOP confirm 96.3 | XBP1 UPR conf 62.7
N#CC(C#N)=C1C=CC=CN1/C(=C\c1ccccc1)C(=O)c1cccs1	UPR CHOP act 121.6 | UPR CHOP confirm 119.3
CCOC(=O)c1cc(NC(=O)c2ccc(Cl)cc2)c(=O)n2c1oc1ccc(Cl)cc12	UPR XBP1 act 39.5, UPR CHOP act 69.8 | UPR CHOP confirm inactive | XBP1 UPR conf 45.4
CC1(c2nnc(-c3ccncc3)o2)CC(c2ccccc2)=NO1 (stereo not drawn)	none
O=C(Nc1cccc(-c2nc3cccnc3s2)c1)C1c2ccccc2Oc2ccccc21	UPR XBP1 act 439.9, UPR CHOP act 280.8 (no result: CSC inhib, Beta cell apopt) | UPR CHOP confirm 74.9 | XBP1 UPR conf 466.5
O=C(NCc1ccc2c(c1)OCO2)C1CC(=O)N(CCc2ccc(F)cc2)C1 (stereo not drawn)	none
COc1ccc(N=Cc2c(O)c3ccccc3oc2=O)cc1	UPR XBP1 act 102.4, UPR CHOP act 128.3 | UPR CHOP confirm 67.5 | XBP1 UPR conf 38.4
O=S(=O)(c1ccccc1)N1CCN(C/C=C/c2ccccc2)CC1	none
COc1cc(C(=O)NNC2=CC(=O)CC(C)(C)C2)cc(OC)c1OC	none
COc1cccc(NC(=O)CN(C)CC(=O)c2c(C)[nH]c3ccccc23)c1	none (no result: T cruzi repl, CSC inhib)
C=CCOc1ccc2cccc(/C=N/NC(=O)c3cc4cc([N+](=O)[O-])ccc4s3)c2c1	UPR XBP1 act 46.5, UPR CHOP act 54.8 | UPR CHOP confirm inactive | XBP1 UPR conf 44.9
O=C(COc1cccc2ccccc12)N1c2ccccc2CCc2ccccc21	none
O=C(Cc1ccccc1)NC1c2ccccc2-c2ccccc21	none
CN1/C(=C\C(=O)COC(=O)c2ccc(O)c(O)c2)C(C)(C)c2ccccc21	Beta cell apopt 95.1, UPR XBP1 act 40.6, UPR CHOP act 96.5 | UPR CHOP confirm 81.2 | XBP1 UPR conf 32.6
Cn1c(=O)c2c(nc(SCC(=O)N3CCc4ccccc4C3)n2C)n(C)c1=O	none
CCc1cc2c(=O)c(-c3cnn(-c4ccccc4)c3)c(C)oc2cc1OCC(=O)Nc1cccc(C)c1	UPR XBP1 act 75.0, UPR CHOP act 147.9 | UPR CHOP confirm 78.1 | XBP1 UPR conf 121.1
O=c1oc(CCCO)cc2ccc(/C=C/c3cccc([N+](=O)[O-])c3)cc12	UPR XBP1 act 78.4, UPR CHOP act 75.8 (no result: T cruzi repl) | UPR CHOP confirm inactive | XBP1 UPR conf 32.6
CC(=O)NCCNC(=O)c1ccc(Sc2ccccc2)c([N+](=O)[O-])c1	none
Cc1ccc(C)c(N=Cc2c(O)c3ccccc3oc2=O)c1	UPR XBP1 act 55.3, UPR CHOP act 60.9 (no result: Beta cell apopt) | UPR CHOP confirm 48.8 | XBP1 UPR conf 45.5
N#C/C(=C\c1ccc(OCc2ccccc2)cc1)C(=O)Nc1nc2c(s1)CCN(Cc1ccccc1)C2	UPR XBP1 act 42.1, UPR CHOP act 91.5 | UPR CHOP confirm 145.1 | XBP1 UPR conf 132.2
Cc1nc(SCC(=O)Nc2cc(C)on2)c2c(=O)n(C)c(=O)n(C)c2n1	none
Cc1cccc(N2C(=O)c3cccc4c(N5CCCCC5)c([N+](=O)[O-])cc(c34)C2=O)c1C	none (no result: Beta cell apopt)
CCOC(=O)c1ccc(-c2ccc(/C=N/NC(=O)CN(c3cccc(C)c3)S(C)(=O)=O)o2)cc1	UPR XBP1 act 115.2, UPR CHOP act 54.7 | UPR CHOP confirm 50.0 | XBP1 UPR conf 48.2
Oc1ccc(/C=N/Nc2nc(N3CCCC3)nc(N3CCCC3)n2)cc1O	UPR XBP1 act 66.9, UPR CHOP act 256.5 | UPR CHOP confirm 179.9 | XBP1 UPR conf 44.2
O=C(/C(=N/N=C/c1ccc(O)c(O)c1)c1ccccc1)c1ccccc1	UPR XBP1 act 41.1, UPR CHOP act 85.9 | UPR CHOP confirm 63.4 | XBP1 UPR conf 30.4
NC(=O)c1ccnc2c(O)cccc12	none (no result: T cruzi repl)
O=C(CCCOc1ccc(Br)cc1)Nc1nnc(C2CC2)s1	none (no result: T cruzi repl)
CN(C)S(=O)(=O)c1ccc(N2CCCC2)c(C(=O)Nc2nc3ccccc3s2)c1	UPR XBP1 act 76.1, UPR CHOP act 125.1 | UPR CHOP confirm inactive | XBP1 UPR conf 90.7
CCCN1Cc2cccc(C(=O)Nc3ccc(-c4nc5ccccc5[nH]4)cc3)c2C1=O	UPR XBP1 act 38.3, UPR CHOP act 41.9 | UPR CHOP confirm 41.0 | XBP1 UPR conf inactive
O=C(COc1cc2oc(=O)cc(-c3ccccc3)c2cc1Cl)NC(Cc1c[nH]c2ccc(O)cc12)C(=O)O (stereo not drawn)	none
COc1ccc(NC(=O)c2sc3nc(N4CCOCC4)c4c(c3c2N)CC(C)(C)OC4)c(OC)c1	UPR XBP1 act 162.7, UPR CHOP act 40.1 | UPR CHOP confirm 38.9 | XBP1 UPR conf 171.8
COc1ccccc1C1/C(=C(/O)c2ccccc2)C(=O)C(=O)N1CC(C)O (stereo not drawn)	none (no result: CSC inhib)
COC(=O)C1=C(C)N(Cc2ccccc2)C(=NCc2cc(OC)c(OC)c(OC)c2)N[C@H]1c1ccccc1	none
c1ccc(-c2ccc(-c3ccncn3)cc2)cc1	none (no result: Beta cell apopt)
CCCN(CCC)C(=O)C1CC(=O)OC12CCCCC2 (stereo not drawn)	none
CCc1cccc(CC)c1NC(=O)/C(C#N)=C/c1ccccc1C(F)(F)F	UPR XBP1 act 70.3, UPR CHOP act 71.1 | UPR CHOP confirm 72.5 | XBP1 UPR conf 33.8
Cc1nn(-c2ccccc2)c(Cl)c1C(=O)NCC1CCCO1 (stereo not drawn)	none (no result: T cruzi repl, CSC inhib)
CS(=O)(=O)c1ccccc1-c1csc(N2CCC(C(N)=O)CC2)n1	none (no result: T cruzi repl)
